Among the data in ChEMBL document CHEMBL3272251, “Synthesis of 5-substituted uracil derivatives” (1976) are Activity values, retold here.

Common to all, as to type: functional
The test system of experiment [1] is Staphylococcus aureus. As to the kind of experiment: Antibacterial activity against Staphylococcus aureus assessed as bacterial growth at 0.1 mM after 20 hrs by turbidometry relative to control. In outline: (§1)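 Tested at 1 × 10^-4 M in broth culture, a lower level chosen for limited solubility. Each inhibitor solution received a 2% inoculum of E. coli B or Staph. aureus stock culture. Incubated 20 hr at 37°C, then growth read as turbidity at 500 nm against untreated controls.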

Experiment [2] deals with Escherichia coli. The experiment is described as follows: Antibacterial activity against Escherichia coli B assessed as bacterial growth at 0.1 mM after 20 hrs by turbidometry relative to control. A digest of the protocol: as §1
Experiment [3] has as its system Escherichia coli. The experiment is described as follows: Antibacterial activity against Escherichia coli B assessed as bacterial growth at 1 mM after 20 hrs by turbidometry relative to control. In outline: (§2)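 Broth culture of E. coli B or Staph. aureus at inhibitor concentration 1 × 10^-3 M. Inoculum was 2% of stock culture added to each inhibitor solution. After 20 hr incubation at 37°C, turbidity was read at 500 nm and compared with controls.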

Experiment [4] relates to Staphylococcus aureus. As to the kind of experiment: Antibacterial activity against Staphylococcus aureus assessed as bacterial growth at 1 mM after 20 hrs by turbidometry relative to control. A digest of the protocol:
as §2

With `O=C(O)/C=C/c1c[nH]c(=O)[nH]c1=O`, the Activity in experiment [1] and in experiment [2] was 90% throughout.
On to `O=C(CO)c1c[nH]c(=O)[nH]c1=O`, for which the Activity in experiment [3] and in experiment [4] was 90% each time.
As for `C[N+](C)(C)CC(=O)c1c[nH]c(=O)[nH]c1=O.[Br-]`, the Activity in experiment [3] and in experiment [4] was 90% each time.
Regarding `Nc1nc(-c2c[nH]c(=O)[nH]c2=O)cs1`, the Activity in experiment [3] and in experiment [4] was 90% throughout.
`O=c1[nH]cc(-c2c[nH]cn2)c(=O)[nH]1`: the Activity in experiment [1] and in experiment [2] was 90% in each case.
For `O=c1[nH]cc(-c2ncc[nH]2)c(=O)[nH]1`, the Activity in experiment [1] and in experiment [2] was 90% each time.
